The structures appear in SMILES notation.

Data set [1] in a line: Stability in mouse liver microsomes assessed as compound turnover rate measured after 30 mins. The data set is classed as ADME, Microsome. The note with it: read-out: Drug metabolism. The gist of the method:
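In vitro incubation of compound with liver microsomes: human (HLM) for 40 min, mouse (MLM) for 30 min. Reported as % turnover of parent compound.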
In general terms: Liver microsomes are a subcellular fraction often used to study metabolism.

In data set [2] the target is Tyrosine-protein kinase BTK (Homo sapiens) (UniProt Q06187). The experiment in a line: Inhibition of BTK (unknown origin) at 10 uM relative to control. The method in brief: (§1)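 Single-point screen of each compound against a panel of 59 protein kinases, at 1 or 10 μM. The panel data are also summarised as a rescaled geometric mean selectivity score.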
For data set [3], the target named is Serine/threonine-protein kinase Chk2 (Homo sapiens) (UniProt O96017). The experiment in a line: Inhibition of CHK2 (unknown origin) at 10 uM relative to control. The method in brief: as §1
Serine/threonine-protein kinase Chk2 (Homo sapiens), sequence (O96017 whole entry): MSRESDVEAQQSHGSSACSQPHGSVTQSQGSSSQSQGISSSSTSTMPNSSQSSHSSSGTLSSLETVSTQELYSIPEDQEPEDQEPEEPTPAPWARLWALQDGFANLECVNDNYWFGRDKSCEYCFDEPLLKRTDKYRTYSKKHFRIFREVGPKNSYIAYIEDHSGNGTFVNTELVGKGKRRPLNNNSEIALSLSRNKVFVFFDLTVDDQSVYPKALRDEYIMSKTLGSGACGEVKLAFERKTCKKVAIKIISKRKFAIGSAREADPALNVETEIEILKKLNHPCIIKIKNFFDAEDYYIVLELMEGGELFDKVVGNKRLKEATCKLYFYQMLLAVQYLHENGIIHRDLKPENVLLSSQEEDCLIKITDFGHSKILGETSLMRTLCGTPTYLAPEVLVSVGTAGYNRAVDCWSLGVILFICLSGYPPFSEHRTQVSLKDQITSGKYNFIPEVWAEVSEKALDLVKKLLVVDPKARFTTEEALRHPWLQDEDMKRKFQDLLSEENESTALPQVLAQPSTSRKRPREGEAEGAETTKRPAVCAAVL
The target in data set [4] is Mitogen-activated protein kinase 1 (Homo sapiens) (UniProt P28482). The experiment in a line: Inhibition of ERK2 (unknown origin) at 10 uM relative to control. The method in brief:
as §1

The target of data set [5] is Homeodomain-interacting protein kinase 2 (Homo sapiens) (UniProt Q9H2X6). The experiment in a line: Inhibition of HIPK2 (unknown origin) at 10 uM relative to control. The gist of the method: as §1
Homeodomain-interacting protein kinase 2 (Homo sapiens), sequence (Q9H2X6 whole entry, looked up): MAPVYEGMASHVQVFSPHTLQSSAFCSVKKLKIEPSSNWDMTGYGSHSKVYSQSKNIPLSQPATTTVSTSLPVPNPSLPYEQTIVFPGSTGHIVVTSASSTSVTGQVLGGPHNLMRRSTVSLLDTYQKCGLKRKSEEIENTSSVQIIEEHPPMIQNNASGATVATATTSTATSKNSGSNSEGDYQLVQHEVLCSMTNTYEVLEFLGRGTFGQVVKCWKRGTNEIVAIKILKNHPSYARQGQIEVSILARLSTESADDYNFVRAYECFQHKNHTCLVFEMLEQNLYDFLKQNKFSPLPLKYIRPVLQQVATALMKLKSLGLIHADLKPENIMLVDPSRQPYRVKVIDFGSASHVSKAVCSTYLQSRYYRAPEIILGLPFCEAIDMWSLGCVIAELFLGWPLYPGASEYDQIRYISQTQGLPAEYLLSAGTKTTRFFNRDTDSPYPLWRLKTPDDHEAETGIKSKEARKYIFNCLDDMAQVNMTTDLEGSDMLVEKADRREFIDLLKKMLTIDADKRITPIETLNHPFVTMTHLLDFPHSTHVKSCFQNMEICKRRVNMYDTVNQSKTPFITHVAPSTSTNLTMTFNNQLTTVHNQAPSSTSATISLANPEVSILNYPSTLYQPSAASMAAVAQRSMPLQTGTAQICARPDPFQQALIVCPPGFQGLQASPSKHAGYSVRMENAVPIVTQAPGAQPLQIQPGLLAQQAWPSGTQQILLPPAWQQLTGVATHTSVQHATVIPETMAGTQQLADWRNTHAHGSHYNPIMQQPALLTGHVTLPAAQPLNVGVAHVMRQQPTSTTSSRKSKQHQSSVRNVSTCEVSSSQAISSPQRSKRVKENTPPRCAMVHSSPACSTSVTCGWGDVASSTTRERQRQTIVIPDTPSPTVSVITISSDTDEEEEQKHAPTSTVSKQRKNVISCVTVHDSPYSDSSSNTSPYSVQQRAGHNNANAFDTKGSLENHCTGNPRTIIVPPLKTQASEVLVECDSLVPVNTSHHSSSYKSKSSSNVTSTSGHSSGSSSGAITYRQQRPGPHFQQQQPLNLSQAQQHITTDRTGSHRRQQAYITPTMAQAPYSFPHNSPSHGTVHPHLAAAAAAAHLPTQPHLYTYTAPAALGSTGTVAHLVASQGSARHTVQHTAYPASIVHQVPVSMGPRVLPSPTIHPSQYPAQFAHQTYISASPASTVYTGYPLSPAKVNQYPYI
Data set [6] deals with Mitogen-activated protein kinase 8 (Homo sapiens) (UniProt P45983). The experiment in a line: Inhibition of JNK1 (unknown origin) at 10 uM relative to control. The method in brief:
as §1

Data set [7] addresses MAP kinase-interacting serine/threonine-protein kinase 2 (Homo sapiens) (UniProt Q9HBH9). The experiment in a line: Inhibition of MNK2 (unknown origin) at 10 uM relative to control. The gist of the method: (§2)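 Single-concentration screen of each compound against a 59-protein-kinase panel, run at 10 µM or 1 µM. Activity relative to control is shown as a heat map across the panel.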

Data set [8] addresses Serine/threonine-protein kinase 26 (Homo sapiens) (UniProt Q9P289). The experiment in a line: Inhibition of MST4 (unknown origin) at 10 uM relative to control. The method in brief:
as §2

Data set [9] has as its target Serine/threonine-protein kinase pim-1 (Homo sapiens) (UniProt P11309). The experiment in a line: Inhibition of PIM1 (unknown origin) at 10 uM relative to control. The method in brief: as §2
Data set [10] deals with RAC-alpha serine/threonine-protein kinase (Homo sapiens) (UniProt P31749). The experiment in a line: Inhibition of PKBa (unknown origin) at 10 uM relative to control. The gist of the method:
as §2

Data set [11] addresses RAC-beta serine/threonine-protein kinase (Homo sapiens) (UniProt P31751). The experiment in a line: Inhibition of PKBb (unknown origin) at 10 uM relative to control. The gist of the method:
as §2

Data set [12] addresses Protein kinase C alpha type (Homo sapiens) (UniProt P17252). The experiment in a line: Inhibition of PKCa (unknown origin) at 10 uM relative to control. The gist of the method:
as §2

In data set [13] the target is T1, Protein kinase C zeta type (Homo sapiens) (UniProt Q05513).
T1 sequence (whole entry): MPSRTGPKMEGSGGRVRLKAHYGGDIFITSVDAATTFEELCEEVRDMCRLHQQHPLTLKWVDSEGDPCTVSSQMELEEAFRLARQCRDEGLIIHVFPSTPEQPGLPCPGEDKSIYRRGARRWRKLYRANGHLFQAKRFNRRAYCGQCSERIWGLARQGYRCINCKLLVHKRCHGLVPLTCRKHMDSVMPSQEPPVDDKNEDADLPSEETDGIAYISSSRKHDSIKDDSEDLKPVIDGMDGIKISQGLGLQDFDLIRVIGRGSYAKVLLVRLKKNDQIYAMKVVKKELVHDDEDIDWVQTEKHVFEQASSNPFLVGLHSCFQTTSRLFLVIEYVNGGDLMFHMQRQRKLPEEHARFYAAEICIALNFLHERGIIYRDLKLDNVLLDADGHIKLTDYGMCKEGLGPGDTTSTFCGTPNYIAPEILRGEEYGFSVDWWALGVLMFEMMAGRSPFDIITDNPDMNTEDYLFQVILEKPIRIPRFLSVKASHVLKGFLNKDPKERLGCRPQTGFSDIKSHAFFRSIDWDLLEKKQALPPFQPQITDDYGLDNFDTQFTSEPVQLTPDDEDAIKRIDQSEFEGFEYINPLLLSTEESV
The experiment in a line: Inhibition of PKCz (unknown origin) at 10 uM relative to control. The method in brief: as §2

Data set [14] addresses T2, Serine/threonine-protein kinase D1 (Homo sapiens) (UniProt Q15139).
T2 sequence (whole entry): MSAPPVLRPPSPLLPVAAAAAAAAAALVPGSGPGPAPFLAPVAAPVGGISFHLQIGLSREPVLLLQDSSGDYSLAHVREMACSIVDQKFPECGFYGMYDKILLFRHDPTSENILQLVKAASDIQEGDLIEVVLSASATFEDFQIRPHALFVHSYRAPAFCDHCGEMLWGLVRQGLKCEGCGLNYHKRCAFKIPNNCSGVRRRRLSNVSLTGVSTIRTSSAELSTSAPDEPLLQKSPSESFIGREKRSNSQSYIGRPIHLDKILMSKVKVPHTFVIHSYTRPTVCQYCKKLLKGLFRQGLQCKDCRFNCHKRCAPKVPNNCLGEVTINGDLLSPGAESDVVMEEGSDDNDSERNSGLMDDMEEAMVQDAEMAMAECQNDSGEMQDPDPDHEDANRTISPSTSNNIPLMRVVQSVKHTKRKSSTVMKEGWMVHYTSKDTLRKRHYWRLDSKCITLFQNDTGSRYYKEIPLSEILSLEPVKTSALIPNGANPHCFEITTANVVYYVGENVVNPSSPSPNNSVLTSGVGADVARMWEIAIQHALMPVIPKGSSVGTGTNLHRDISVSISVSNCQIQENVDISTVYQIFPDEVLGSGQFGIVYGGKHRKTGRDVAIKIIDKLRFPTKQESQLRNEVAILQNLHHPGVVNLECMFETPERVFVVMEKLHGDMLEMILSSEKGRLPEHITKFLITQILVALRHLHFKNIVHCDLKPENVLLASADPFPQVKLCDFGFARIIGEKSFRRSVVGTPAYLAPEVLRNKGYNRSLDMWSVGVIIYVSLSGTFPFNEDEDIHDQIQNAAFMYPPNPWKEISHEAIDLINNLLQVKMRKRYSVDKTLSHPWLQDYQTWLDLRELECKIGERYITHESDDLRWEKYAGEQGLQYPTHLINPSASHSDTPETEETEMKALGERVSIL
The experiment in a line: Inhibition of PKD1 (unknown origin) at 10 uM relative to control. The gist of the method:
as §2

RAC-alpha serine/threonine-protein kinase (Homo sapiens), sequence (P31749 whole entry): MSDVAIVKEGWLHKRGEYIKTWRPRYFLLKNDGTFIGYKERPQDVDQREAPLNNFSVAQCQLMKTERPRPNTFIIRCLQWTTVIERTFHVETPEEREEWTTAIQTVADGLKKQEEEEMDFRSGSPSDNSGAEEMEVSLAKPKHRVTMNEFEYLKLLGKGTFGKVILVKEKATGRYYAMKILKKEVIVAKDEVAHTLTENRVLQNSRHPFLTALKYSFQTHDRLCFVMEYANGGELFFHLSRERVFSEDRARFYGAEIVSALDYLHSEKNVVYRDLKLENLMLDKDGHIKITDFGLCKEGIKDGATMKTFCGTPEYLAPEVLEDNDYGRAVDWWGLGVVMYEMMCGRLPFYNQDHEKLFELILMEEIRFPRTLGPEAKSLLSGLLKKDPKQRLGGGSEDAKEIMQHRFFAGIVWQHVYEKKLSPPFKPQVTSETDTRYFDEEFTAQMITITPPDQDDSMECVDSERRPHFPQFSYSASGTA
Serine/threonine-protein kinase 26 (Homo sapiens), sequence (Q9P289 2-416 limits assumed): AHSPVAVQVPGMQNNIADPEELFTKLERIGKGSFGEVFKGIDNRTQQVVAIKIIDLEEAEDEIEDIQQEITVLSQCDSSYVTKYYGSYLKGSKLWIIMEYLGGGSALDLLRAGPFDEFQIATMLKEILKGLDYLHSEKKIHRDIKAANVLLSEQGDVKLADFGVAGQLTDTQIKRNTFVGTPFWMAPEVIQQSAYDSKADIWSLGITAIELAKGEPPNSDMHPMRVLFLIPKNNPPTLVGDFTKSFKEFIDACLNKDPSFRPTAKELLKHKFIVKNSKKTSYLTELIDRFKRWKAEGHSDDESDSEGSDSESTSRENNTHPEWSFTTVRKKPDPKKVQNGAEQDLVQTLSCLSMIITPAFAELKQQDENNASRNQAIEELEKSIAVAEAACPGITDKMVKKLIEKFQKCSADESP
Mitogen-activated protein kinase 8 (Homo sapiens), sequence (P45983 whole entry): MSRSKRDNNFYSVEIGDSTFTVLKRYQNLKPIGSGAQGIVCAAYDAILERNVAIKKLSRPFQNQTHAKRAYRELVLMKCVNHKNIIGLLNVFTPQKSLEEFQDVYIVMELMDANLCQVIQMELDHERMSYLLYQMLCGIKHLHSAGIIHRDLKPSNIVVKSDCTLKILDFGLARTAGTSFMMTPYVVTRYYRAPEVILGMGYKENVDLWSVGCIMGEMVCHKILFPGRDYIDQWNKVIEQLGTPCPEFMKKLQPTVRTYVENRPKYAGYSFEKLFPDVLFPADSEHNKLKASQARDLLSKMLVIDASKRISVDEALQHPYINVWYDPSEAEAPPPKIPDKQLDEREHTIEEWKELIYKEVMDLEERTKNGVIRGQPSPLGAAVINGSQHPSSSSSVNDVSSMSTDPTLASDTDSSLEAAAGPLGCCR
Serine/threonine-protein kinase pim-1 (Homo sapiens), sequence (P11309 whole entry, looked up): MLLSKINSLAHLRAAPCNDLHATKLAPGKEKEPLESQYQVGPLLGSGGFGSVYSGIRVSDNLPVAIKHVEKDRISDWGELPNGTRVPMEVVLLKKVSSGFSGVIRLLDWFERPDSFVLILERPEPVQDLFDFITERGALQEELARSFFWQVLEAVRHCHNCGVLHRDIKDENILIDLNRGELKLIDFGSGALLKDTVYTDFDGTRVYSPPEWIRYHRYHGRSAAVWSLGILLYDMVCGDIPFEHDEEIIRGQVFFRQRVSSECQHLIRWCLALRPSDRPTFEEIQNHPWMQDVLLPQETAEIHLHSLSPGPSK
RAC-beta serine/threonine-protein kinase (Homo sapiens), sequence (P31751 whole entry): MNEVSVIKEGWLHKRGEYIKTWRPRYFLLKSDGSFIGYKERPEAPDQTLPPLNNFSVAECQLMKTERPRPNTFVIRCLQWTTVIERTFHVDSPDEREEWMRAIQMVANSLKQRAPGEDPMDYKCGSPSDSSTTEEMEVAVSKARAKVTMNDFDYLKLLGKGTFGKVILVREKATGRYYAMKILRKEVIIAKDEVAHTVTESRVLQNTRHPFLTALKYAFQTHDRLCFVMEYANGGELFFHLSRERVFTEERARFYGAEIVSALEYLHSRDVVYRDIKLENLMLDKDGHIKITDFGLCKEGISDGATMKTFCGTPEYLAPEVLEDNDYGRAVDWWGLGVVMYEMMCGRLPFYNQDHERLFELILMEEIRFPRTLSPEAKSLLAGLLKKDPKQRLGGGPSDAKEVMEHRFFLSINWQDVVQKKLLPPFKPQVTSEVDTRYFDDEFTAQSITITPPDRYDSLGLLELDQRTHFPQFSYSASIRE
Mitogen-activated protein kinase 1 (Homo sapiens), sequence (P28482 whole entry): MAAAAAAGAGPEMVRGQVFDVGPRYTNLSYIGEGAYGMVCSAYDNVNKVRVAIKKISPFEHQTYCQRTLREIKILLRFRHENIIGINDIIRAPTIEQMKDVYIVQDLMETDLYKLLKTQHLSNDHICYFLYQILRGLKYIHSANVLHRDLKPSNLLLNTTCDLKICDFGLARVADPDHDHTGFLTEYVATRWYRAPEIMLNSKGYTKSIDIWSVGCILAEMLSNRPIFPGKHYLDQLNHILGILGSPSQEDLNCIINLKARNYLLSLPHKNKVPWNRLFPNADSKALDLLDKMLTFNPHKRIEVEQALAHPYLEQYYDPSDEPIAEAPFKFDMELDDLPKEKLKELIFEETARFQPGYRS

Consider `c1cc(-c2n[nH]c3ccnc(OC4CCOCC4)c23)cc(N2CCOCC2)n1`, for which the metabolised at 0.5 h in data set [1] worked out at 19%.

As for `Cc1n[nH]c2ccnc(OC3CCCCC3)c12`, in data set [1], the metabolised at 0.5 h was found to be 37%. The inhibition (usually how much of the control response was suppressed) came to 40% in [2]; 63% in [3]; 66% in [4]; 56% in data set [5]; 86% in [6]; 37% in data set [7]. The inhibition in data set [8] is 48%; in data set [9], 60%; in data set [10], 55%; in data set [11], 28%; in [12] it was 61%; in [13], 19%. In addition, in data set [14], the inhibition came out at 70%.

In the case of `Cc1n[nH]c2ccnc(NC3CCCCC3)c12`, the metabolised at 0.5 h in [1] came to 13%. Moreover, the inhibition in data set [2] was determined as 70%; in [3], 37%; in data set [4], 29%; in data set [5], 38%; in data set [6] it was 32%; in data set [7], 8%. Moreover, the inhibition in data set [8] is 51%; in data set [9], 66%; in [10], 29%; in data set [11] it was 24%; in [12], 25%; in [13] it was 0%. Further, the inhibition in [14] came out at 34%.

Regarding `Cc1n[nH]c2ccnc(Nc3ccccc3F)c12`, the inhibition in data set [2] turned out to be 26%; in [3] it was 26%; in data set [4], 77%; in data set [5], 50%; in [6] it was 55%; in data set [7], 24%. Further, the inhibition in [8] is 28%; in [9] it was 67%; in data set [10] it was 34%; in data set [11] it was 15%; in data set [12] it was 26%; in data set [13], 0%. The same compound had an inhibition in data set [14] of 60%.

On to `CC(C)n1cc(-c2n[nH]c3ccnc(OC4CCOCC4)c23)cn1`, for which the metabolised at 0.5 h in data set [1] came out at 20%.

On to `Cc1n[nH]c2ccnc(Nc3ccc4ncsc4c3)c12`, for which the inhibition worked out at 10% in [2], 36% in [3], 24% in data set [4] and 56% in [6].
